Assay results as given in ChEMBL document CHEMBL1139484, “Design, synthesis, and binding studies of new potent ligands of cannabinoid receptors” (J Med Chem, 2005).

Experiments:
[1] = Inhibition of anandamide membrane transporter in RBL-2H3 cells assessed as [14C]anandamide uptake; assay type: cell-based, Rattus norvegicus
Method in brief: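 RBL-2H3 cells incubated with [14C]anandamide (4 µM) for 5 min at 37 °C, with or without varying inhibitor concentrations. Medium extracted with CHCl3/CH3OH (2:1); residual radioactivity taken as measure of uptake. IC50 from fit; mean of 3 experiments.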

[2] = target: T1, Fatty-acid amide hydrolase 1 (Rattus norvegicus, UniProt P97612); test: Inhibition of rat brain FAAH assessed as [14C]anandamide hydrolysis
T1 sequence (P97612 whole entry): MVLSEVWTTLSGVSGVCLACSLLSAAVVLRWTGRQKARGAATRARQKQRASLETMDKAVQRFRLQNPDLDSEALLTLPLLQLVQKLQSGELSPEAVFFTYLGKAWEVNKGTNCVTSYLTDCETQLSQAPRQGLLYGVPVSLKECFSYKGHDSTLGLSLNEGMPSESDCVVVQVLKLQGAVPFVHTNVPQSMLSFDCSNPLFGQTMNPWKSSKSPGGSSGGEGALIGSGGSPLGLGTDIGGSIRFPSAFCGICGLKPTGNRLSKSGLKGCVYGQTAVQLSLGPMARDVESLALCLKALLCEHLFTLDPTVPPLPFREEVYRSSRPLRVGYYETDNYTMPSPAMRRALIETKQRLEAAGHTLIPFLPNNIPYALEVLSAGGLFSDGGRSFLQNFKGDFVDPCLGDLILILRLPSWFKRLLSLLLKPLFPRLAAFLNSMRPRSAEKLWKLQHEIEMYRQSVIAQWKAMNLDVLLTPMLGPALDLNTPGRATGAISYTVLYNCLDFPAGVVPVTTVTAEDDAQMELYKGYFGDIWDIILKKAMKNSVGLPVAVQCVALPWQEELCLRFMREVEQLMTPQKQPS
Method in brief: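 Rat brain membranes incubated with [14C]anandamide (6 µM) and increasing compound concentrations in 50 mM Tris-HCl pH 9, 30 min, 37 °C. Mixture extracted with 2 volumes CHCl3/CH3OH (2:1); [14C]ethanolamine in aqueous phase counted by scintillation. IC50 reported; mean of 3 experiments.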

Cannabinoid receptor 1 = Cannabinoid receptor 1 (Homo sapiens, UniProt P21554); test: Displacement of [3H]CP-55940 from human CB1 receptor expressed in COS cells; assay type: cell-based
Chain of Cannabinoid receptor 1 (P21554 whole entry): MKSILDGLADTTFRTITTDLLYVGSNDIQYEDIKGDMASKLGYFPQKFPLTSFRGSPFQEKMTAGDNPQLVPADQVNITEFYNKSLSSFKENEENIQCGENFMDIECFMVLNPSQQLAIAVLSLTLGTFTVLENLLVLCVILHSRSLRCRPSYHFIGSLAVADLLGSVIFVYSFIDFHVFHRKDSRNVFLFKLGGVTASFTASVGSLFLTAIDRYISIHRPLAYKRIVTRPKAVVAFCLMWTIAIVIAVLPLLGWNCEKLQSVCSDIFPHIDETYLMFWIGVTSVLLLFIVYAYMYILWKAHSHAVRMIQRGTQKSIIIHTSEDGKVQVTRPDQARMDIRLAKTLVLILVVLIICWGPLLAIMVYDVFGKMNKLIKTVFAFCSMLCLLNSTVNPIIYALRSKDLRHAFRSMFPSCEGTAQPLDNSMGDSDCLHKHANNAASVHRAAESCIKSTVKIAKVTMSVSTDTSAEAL

Cannabinoid receptor 2 = Cannabinoid receptor 2 (Homo sapiens, UniProt P34972); test: Displacement of [3H]CP-55940 from human CB2 receptor expressed in COS cells; assay type: cell-based
Chain of Cannabinoid receptor 2 (P34972 whole entry): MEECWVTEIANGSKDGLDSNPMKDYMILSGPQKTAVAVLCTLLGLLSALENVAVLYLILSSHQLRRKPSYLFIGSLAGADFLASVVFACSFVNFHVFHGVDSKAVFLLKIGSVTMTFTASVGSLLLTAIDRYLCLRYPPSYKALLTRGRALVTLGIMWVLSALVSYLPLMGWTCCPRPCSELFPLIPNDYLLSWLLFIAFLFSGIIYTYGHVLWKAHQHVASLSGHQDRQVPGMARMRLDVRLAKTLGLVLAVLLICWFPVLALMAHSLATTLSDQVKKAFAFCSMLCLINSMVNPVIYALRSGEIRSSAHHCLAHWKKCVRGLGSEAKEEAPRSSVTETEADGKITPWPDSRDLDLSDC

[3] = target: Cannabinoid receptor (Homo sapiens) (UniProt P34972+P21554); test: Selectivity for human CB2 receptor over human CB1 receptor; assay type: protein assay
Chain of Cannabinoid receptor (Homo sapiens) (P21554 whole entry, looked up): as the sequence (P21554 whole entry) above
Chain of Cannabinoid receptor (Homo sapiens) (P34972 whole entry, looked up): as the sequence (P34972 whole entry) above
Method in brief: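 Ratio of Ki values from [3H]CP-55,940 (0.5 nM) displacement on P2 membranes of COS cells transfected with human CB1 or CB2; Ki from IC50 by Cheng-Prusoff, mean of 3 experiments.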

Structure (SMILES) | IC50 [1] [µM] | Ki (Cannabinoid receptor 1) [µM] | also measured
CCCCCCc1ccc(O)cc1OCCCCCCCCCCC(=O)NC1CC1 | 13 |  | IC50 [2]: > 25 µM
CCCCCCc1ccc(OCCCCCCCCCCCCCCCC(=O)Nc2ccc(O)cc2)cc1O |  | > 10 | 
CCCCCCc1ccc(OCCCCCCCCCCC(=O)NCCO)cc1O |  | > 10 | 
CCCCCc1cc(O)cc(OCCCCCCCCCCCCCCCC(=O)NC2CC2)c1 |  | > 10 | 
CCCCCc1cc(O)cc(OCCCCCCCCCCCCCCCC(=O)Nc2ccc(O)cc2)c1 |  | > 10 | 
O=C(CCCCCCCCCCCCCCCOc1cccc(O)c1)NCCO |  | > 10 | 
CCCCCCCCCCCCCCCc1cccc(OCCCCCC(=O)Nc2ccc(O)cc2)c1 | > 25 |  | 
CCCCCc1cc(O)cc(OCCCCCCCCCCC(=O)NCCO)c1 | 25 |  | 
CCCCCCc1ccc(O)cc1OCCCCCCCCCCC(=O)NCCO | > 25 |  | 
CCCCCCCCCCCCCCCc1cccc(OCCCCCC(=O)NCCO)c1 | > 25 |  | 
O=C(CCCCCCCCCCCCCCCOc1cccc(O)c1)Nc1ccc(O)cc1 |  |  | Ki (Cannabinoid receptor 2): 10 µM
CCCCCc1cc(O)cc(OCCCCCCCCCCC(=O)NC2CC2)c1 | 17 |  | 
O=C(CCCCCCCCCCOc1cccc(O)c1)Nc1ccc(O)cc1 |  |  | Ki (Cannabinoid receptor 2): > 10 µM
CCCCCCc1ccc(O)cc1OCCCCCCCCCCC(=O)Nc1ccc(O)cc1 | > 25 |  | 
CCCCCCc1ccc(O)cc1OCCCCCC(=O)NCCO |  |  | Ki (Cannabinoid receptor 2): > 10 µM
CCCCCCc1ccc(OCCCCCCCCCCC(=O)Nc2ccc(O)cc2)cc1O | > 25 |  | Ki (Cannabinoid receptor 2): > 10 µM
CCCCCCc1ccc(OCCCCCCCCCCC(=O)NC2CC2)cc1O | > 25 | > 10 | Selectivity ratio [3]: 26
O=C(CCCCCCCCCCOc1cccc(O)c1)NCCO |  | > 10 | 
O=C(CCCCCCCCCCOc1cccc(O)c1)NC1CC1 |  | > 10 | 
